High-throughput results from PubChem.
Rows were chosen to be rich in hits. Some 1.9% of all compounds tested hit in one or more screens of this group.
MBD2 inh – blocks human MBD2 binding to methylated DNA; Q9UBB5; TR-FRET, MBD2 binding to methylated oligonucleotide; inhibition, % at 4.4 µM; 370,000 compounds, 0.31% hits; in the data active = inhibition above about 13%
TDP2 absorb – TDP2 (human) inhibition, absorbance primary screen; AID 720702; recombinant TDP2, T5PNP hydrolysis, p-nitrophenol absorbance 415 nm; inhibition, % at 12.8 µM; 370,000 compounds, 0.34% hits; O95551;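 active = inhibition above the mean of all tested compounds plus 3 SD, set per campaign, cut at about 25% in these data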;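 also: 0% = DMSO with enzyme and 100% = buffer with substrate but no TDP2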
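System – recombinant human TDP2 · Quantity – TDP2 enzyme at 120 nM final · Doses – single concentration, 12.8 µM nominal, with 1% DMSO · Incubation – 2 h at 37 °C · Measured by – epi absorbance of p-nitrophenol freed from T5PNP by hydrolysis · Read-out – % inhibition relative to enzyme-containing and enzyme-free wells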
Rin1 Abl inh – blocks binding of human Rin1 to Abl; TR-FRET Rin1/Abl binding, biochemical; inhibition, % at 7.35 µM; 360,000 compounds, 0.4% hits; in the data active = inhibition above about 5%, passing the limit was not always enough
LEDGF integ inh – blocks HIV-1 LEDGF/p75-dependent DNA integration | AID 743269 | inhibition, % at 3.7 µM | TR-FRET IN-LEDGF/p75 DNA integration, Eu/Cy5 | 370,000 compounds, 0.64% hits;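 active = inhibition above the screen-wide mean plus 3 SD, cut at about 13% in these data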;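 also: signal is the Cy5 over europium emission ratio at 671 and 618 nm; 0% = plate median of compound wells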
UHRF1 binding – blocks human UHRF1 binding to methylated DNA. Q96T88. UHRF1 binding to methylated oligo, TR-FRET. inhibition, % at 4.4 µM. 370,000 compounds, 0.75% hits. AID 687016; in the data active = inhibition above about 21%;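 also: UHRF1 SRA domain binding a hemimethylated CpG hairpin DNA probe; 0% = median of test compound wells and 100% = reference inhibitor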
Starred values were filed as active, the others as inactive; nt = no result given.

SMILES	MBD2 inh	TDP2 absorb	Rin1 Abl inh	LEDGF integ inh	UHRF1 binding
C[C@@H]1CN([C@@H](C)CO)C(=O)CCCn2nncc2CO[C@H]1CN(C)C(=O)Nc1cccc2ccccc12	8	2	0	3	24*
Cc1ccc(NC(=O)C2Cc3ccccc3O/C2=N\O)cc1C (configuration not stated)	3	7	2	4	21*
CCS(=O)(=O)N1CCC(C(=O)NCc2ccc(F)cc2)CC1	0	-14	3	5	0
Cc1cc2c(N=O)c(NO)ccc2[nH]1	nt	nt	12*	nt	nt
CCOCCCNC(=O)C1CCN(S(=O)(=O)c2cc3c(cc2Br)CCN3C(=O)CC)CC1	-4	-10	nt	-1	0
Cc1ccc2nc(-c3ccco3)c(CC(C)(C)C)n2c1	0	-6	4	10	23*
CCOc1ccc(CCNC(=O)Nc2ccccc2C)cc1OCC	-1	3	1	-8	21*
Cc1ccccc1C(=O)N=c1ccn(-c2nc3ccccc3nc2NS(=O)(=O)c2ccc(F)cc2)cc1	2	-3	2	-3	21*
CCCCCCSc1ccc([C@H]2N[C@@](CC(C)C)(C(=O)OC)[C@H]3C(=O)N(CC)C(=O)[C@@H]23)cc1	2	-17	-1	3	7
COCCCNC(=O)C1c2ccccc2Oc2ccccc21	3	14	-1	0	2
COCCN(C(=O)CSc1ncn[nH]1)c1c(N)n(Cc2ccccc2)c(=O)[nH]c1=O	4	-12	3	5	27*
COc1ccc(N2CCN(C(=O)CN(c3ccc(OC)cc3)S(=O)(=O)c3ccccc3)CC2)cc1	8	14	-1	6	31*
COc1ccc(S(=O)(=O)N(C)C[C@@H]2OCCCC[C@H](C)Oc3ccc(NC(=O)Nc4ccc(C(F)(F)F)cc4)cc3C(=O)N([C@H](C)CO)C[C@H]2C)cc1	-3	16	2	6	2
O=C(c1ccc2c(=O)n(Cc3ccc(Cl)cc3)c(=S)[nH]c2c1)N1CCOCC1	2	4	0	-2	1
CCCCn1c(N)c(N(CC)C(=O)c2c(C)noc2C)c(=O)[nH]c1=O	-2	-9	5	0	4
OCCN(CC#CC(O)(c1ccccc1)c1cccc(F)c1)CCO (configuration not stated)	9	1	4	-5	26*
COC(=O)C1CN(Cc2cn(Cc3ccc(F)cc3)nn2)CCS(=O)(=O)N1Cc1ccccc1 (configuration not stated)	9	1	nt	1	15
CCC(=O)c1ccc(OCc2cn(CC(=O)c3ccc(O)cc3)nn2)cc1	8	1	0	7	22*
CN(Cc1cn(C)nc1-c1ccccc1F)CC1CCCCO1 (configuration not stated)	3	5	-2	-2	0
Cc1ccc(CNCCNCCO)s1	12	-11	1	-4	22*
CC(C)(C)Cc1c(-c2ccc(F)cc2)nc2ccc(Br)cn12	-3	-15	0	1	21*
Cc1ccc(C(=O)N/C(=C/c2ccc(F)cc2)C(=O)NCc2ccncc2)cc1	3	-8	-1	2	23*
Nc1ccc(S(=O)(=O)Nc2nccc(/C=C/c3cccc(Br)c3)n2)cc1	-3	4	-1	3	1
CN1CCN(c2ccc(S(=O)(=O)N3CCOCC3)cc2NC(=O)CC(C)(C)C)CC1	1	0	2	0	61*
Cc1ccc(OCC(=O)Nc2cccc(S(=O)(=O)N3CCCCC3)c2)c([N+](=O)[O-])n1	0	0	1	5	0
SMILES	MBD2 inh	TDP2 absorb	Rin1 Abl inh	LEDGF integ inh	UHRF1 binding
CC(=O)Oc1cc(C(=O)OCC(=O)NC23CC4CC(CC(C4)C2)C3)cc(OC(C)=O)c1OC(C)=O	8	1	9.8*	44*	15
O=P(c1ccccc1)(c1ccccc1)c1cc(S(=O)(=O)O)ccc1O	6	6	2	2	27*
O=C(/C=C(\Nc1cccc(F)c1)c1ccccc1)c1ccccc1	0	-3	nt	-1	0
CCNc1ccc([N+](=O)[O-])cc1	-2	-2	-2	3	41*
Cc1cc(C)c2sc(NNC(=O)c3ccc(S(=O)(=O)N4CCc5ccccc5C4)cc3)nc2c1	1	-4	-1	19*	-2
Cc1ccsc1S(=O)(=O)n1c(CN2CCOCC2)nc2ccccc21	1	3	nt	-4	-3
O=C(c1ccccc1OCc1ccccc1)N(Cc1ccccn1)CC1CCCO1 (configuration not stated)	0	0	nt	-2	-2
